Assay results as given in ChEMBL document CHEMBL1142156, “Pharmacokinetic interaction between voriconazole and methadone at steady state in patients on methadone therapy” (Antimicrob Agents Chemother, 2007).

Assays:
Format in all cases: ADME, organism-based
[1] = tested on: Homo sapiens; experiment: Dose normalized AUC (0-24h) in opiate abstinence syndrome patient at 30 to 100 mg, po QD after 2 days; settings: in vivo
Procedure, shortened: (§1)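 Male patients on individualized once-daily methadone (30-100 mg) sampled on day 2, before any coadministration. Plasma taken at 1, 2, 3, 4, 6, 8, 10, 12, 16 and 24 h postdose. (R)- and (S)-methadone quantified by chiral LC-MS/MS (range 5 to 500 ng/ml per enantiomer). Noncompartmental analysis: Cmax/Tmax observed, AUC0-24 by linear/log-trapezoidal method. Normalized lines scaled to a 100-mg dose.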

[2] = tested on: Homo sapiens; experiment: Dose normalized Cmax in opiate abstinence syndrome patient at 30 to 100 mg, po QD after 2 days; settings: in vivo, 48 h; procedure, shortened: as §1
[3] = Dose normalized Tmax in opiate abstinence syndrome patient at 30 to 100 mg, po QD after 2 days; settings: human, in vivo; procedure, shortened: as §1
[4] = AUC (0-24h) in opiate abstinence syndrome patient at 30 to 100 mg, po QD after 2 days; settings: human, plasma; procedure, shortened: as §1
[5] = Cmax in opiate abstinence syndrome patient at 30 to 100 mg, po QD after 2 days; settings: human, in vivo; procedure, shortened: as §1

## CCC(=O)C(C[C@H](C)N(C)C)(c1ccccc1)c1ccccc1 [ESMETHADONE]
[1]
  AUC: 5730 ng·h/mL
[2]
  Cmax: 366 ng/mL
[3]
  Tmax: 1 h
[4]
  AUC: 4030 ng·h/mL
[5]
  Cmax: 287 ng/mL

## CCC(=O)C(C[C@@H](C)N(C)C)(c1ccccc1)c1ccccc1 [LEVOMETHADONE]
[1]
  AUC: 5540 ng·h/mL
[2]
  Cmax: 322 ng/mL
[3]
  Tmax: 1 h
[4]
  AUC: 4300 ng·h/mL
[5]
  Cmax: 256 ng/mL
